# Measured values reported in PubChem BioAssay.
# “And” between values parts separate entries of the source, which are not always exact repeats. Equal values may be shown once. The source made the active and inactive calls.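 The calls were made as follows, unless noted: active = viability loss from added drug above about 55%, and viability with drug at most 40%, in both replicates (limit read from the data, passing the limit was not always enough); inconclusive = both conditions met in only one replicate; inactive = neither replicate meets both conditions.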
# Assays:
# [1] = reduced viability of SK-BR-3 breast cancer cells – cell-based, 24 h, human, pilot screen (AID 572;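 active = viability at or below 10% of carrier control in both of two separate runs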;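 also: compound exposure lasted between 18 and 24 h rather than exactly 24 h; 100% = carrier-treated control wells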); conditions: SK-BR-3 viability, CellTiter-Glo luminescence, at 10 µM, stronger effect = lower value
# [2] = HUVEC growth inhibition – cell-based, human, primary screen (AID 575;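 active = viability at or below 30% in both replicate assays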;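 also: 100% = median of untreated cell wells with 0.1% DMSO on each plate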); conditions: HUVEC proliferation, CellTiter-Glo luminescence, 72 h; at 10 µM; stronger effect = lower value
# Procedure, shortened: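 Timing: 72 h treatment at 37 °C; material: HUVEC primary cells; technique: CellTiter-Glo luminescence measuring cellular ATP; controls: vehicle and MePR control wells; measure: percent of median DMSO-control luminescence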
# [3] = H69AR cell proliferation blockers – human, duplicate replicates, primary screen (AID 580;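 active = viability at or under a set limit in both replicates, limit being median viability minus 3 SD, cut at about 48% in these data, passing the limit was not always enough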;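 also: 100% = mean luminescence of untreated wells and 0% = no signal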); conditions: H69AR lung tumor cells viability, ATP luminescence, 72 h; at 10 µM; stronger effect = lower value
# [4] = MRP1 drug-resistance reversers in H69AR cells – cell-based, doxorubicin co-treatment, pilot screen (AID 601); conditions: CellTiter-Glo, 72 h, at 10 µM; for differential viability (reversal): stronger effect = higher value
# [5] = yeast transport mutant growth inhibition pilot in 384-well plates, post-Golgi transport modulator project (AID 636; in the data active = inhibition above about 31%); conditions: absorbance 615 nm, about 18 h, stronger effect = higher value
# [6] = growth suppression of yeast trafficking mutant, preliminary HTS, modulators of trafficking downstream of Golgi apparatus project, 1536-format plate, OD 615 nm (AID 637; in the data active = inhibition above about 30%); conditions: yeast transport mutant growth, absorbance 615 nm, 18 h; stronger effect = higher value
# [7] = H69AR cells + 2 uM doxorubicin, measured here: viability with 2 uM doxorubicin, stronger effect = lower value
# [8] = H69AR cells, compound alone cytotoxicity
Compound,viability [1],viability [2],viability [3],differential viability (reversal) ([4]; H69AR cells + 2 uM doxorubicin),"viability [4, 7]","viability [4, 8]",inhibition [5],inhibition [6]
COc1ccc(Nc2nc(Nc3ccc(OC)cc3)nc(-n3[nH]c(=O)c(C)c3C)n2)cc1,79% (inactive),92.8% (inactive),12.1% (active),1.18% (inactive),11%,12.1%,-4.32% (inactive),16.9% (inactive)
Cc1ccc2c(c1)NC(=O)C(CC(=O)NCCCN1CCN(c3cc(Cl)ccc3C)CC1)O2 (stereo not drawn),75.5% (inactive),1.67% (active),22.9% (active),-17.8% (inactive),40.7%,22.9%,3.07% (inactive),0.98% (inactive)
CCc1nnc(-n2nc(C)cc2-c2ccccc2)n1N,107% (inactive),118% (inactive),93.5% (inactive),2.83% (inactive),90.7%,93.5%,-2.47% (inactive),-1.8% (inactive)
Cc1nn(-c2ccccc2)c2[nH]c(C(F)(F)F)cc(=O)c12,131% (inactive),95.6% (inactive),108% (inactive),-10.8% (inactive),118%,108%,-5.62% (inactive),4.36% (inactive)
c1ccc(-c2cc(CSc3nc4ccccc4[nH]3)on2)cc1,94% (inactive),91.8% (inactive),102% (inactive),15.5% (inactive),86.5%,102%,-6.13% (inactive),3.09% (inactive)
CC(=O)OCC(=O)[C@@]1(OC(C)=O)[C@@H](C)C[C@H]2[C@@H]3C[C@H](F)C4=CC(=O)C=C[C@]4(C)[C@@]3(F)[C@@H](O)C[C@@]21C,119% (inactive),102% (inactive),94.5% (inactive),5.08% (inactive),89.5%,94.5%,-1.69% (inactive),7.33% (inactive)
CCOc1cc(C(=O)N(C)Cc2cc3ccccc3[nH]c2=O)cc(OCC)c1OCC,92% (inactive),107% (inactive),98.6% (inactive),2.04% (inactive),96.6%,98.6%,-7.43% (inactive),-4.18% (inactive)
O=C(COc1ccc(S(=O)(=O)NC2CCCCC2)cc1)NCc1ccccn1,65% (inactive),102% (inactive),85.6% (inactive),-3% (inactive),88.6%,85.6%,-7.26% (inactive),2.18% (inactive)
Cn1cc(C(=O)NC2CCCCCCC2)c(=O)c2cc(S(=O)(=O)N3CCCC3)ccc21,76.5% (inactive),79.8% (inactive),90.9% (inactive),0.325% (inactive),90.6%,90.9%,-5.95% (inactive),-4.67% (inactive)
Cc1cc(C)n2nc(SCC(=O)N(C)Cc3ccccc3)nc2n1,109% (inactive),107% (inactive),81.7% (inactive),-20.2% (inactive),102%,81.7%,-6.85% (inactive),1.82% (inactive)
CCn1c(=O)c2cc(S(=O)(=O)NCc3ccccc3)ccc2n(CC)c1=O,93% (inactive),62.8% (inactive),19.4% (active),-77.1% (inactive),96.5%,19.4%,-1.3% (inactive),18.7% (inactive)
Cc1ccc(C2=Nc3ccccc3NC(C)(c3ccc(C)o3)C2)o1 (stereo not drawn),95% (inactive),79% (inactive),64% (inactive),-10.7% (inactive),74.7%,64%,3.97% (inactive),27.1% (inactive)
Cc1nc2ccc(C(=O)O)cc2c2c1CC(C)S2 (stereo not drawn),93% (inactive),96.8% (inactive),90.8% (inactive),-2.25% (inactive),93.1%,90.8%,-4.93% (inactive),0.55% (inactive)
CCn1nnnc1SCC(=O)Nc1nc(-c2cccs2)cs1,110% (inactive),83.8% (inactive),86.5% (inactive),18.2% (inactive),68.3%,86.5%,-11% (inactive),3.87% (inactive)
CC(=O)c1c(O)cc(C)n(Nc2nc(C)cc(C)n2)c1=O,91% (inactive),84.6% (inactive),71.9% (inactive),-28.5% (inactive),100%,71.9%,-4.05% (inactive),-0.73% (inactive)
Cc1ccc(OCCN2CCN(C(=O)CCC(=O)Nc3nnc(C)s3)CC2)cc1,88% (inactive),118% (inactive),88.6% (inactive),-3.2% (inactive),91.8%,88.6%,-7.03% (inactive),2.91% (inactive)
CC(C(=O)O)c1ccc(-c2ccccc2)c(F)c1 (stereo not drawn),94% (inactive),81.7% (inactive),90.2% (inactive),-1.62% (inactive),91.8%,90.2%,-1.82% (inactive),-1.5% (inactive)
COCCn1c(C)cc(C(=O)COC(=O)c2ccc(N3CCCC3=O)cc2)c1C,95% (inactive),88.4% (inactive),92.3% (inactive),8.88% (inactive),83.4%,92.3%,-4.8% (inactive),2.18% (inactive)

Compound,viability [1],viability [2],viability [3],differential viability (reversal) ([4]; H69AR cells + 2 uM doxorubicin),"viability [4, 7]","viability [4, 8]",inhibition [5],inhibition [6]
Cc1ccc(N2CCN(CCc3nc4cc(NS(C)(=O)=O)ccc4n3C)CC2)cc1,104% (inactive),110% (inactive),90.1% (inactive),3.72% (inactive),86.4%,90.1%,-6.75% (inactive),-5.74% (inactive)
COC(=O)c1sccc1NC(=O)c1ccco1,109% (inactive),92.3% (inactive),96.3% (inactive),-5.95% (inactive),102%,96.3%,-6.71% (inactive),7.27% (inactive)
COc1ccc(N2C(=O)c3cccc4cccc(c34)C2=O)nn1,82% (inactive),90.8% (inactive),92.3% (inactive),-7.67% (inactive),100%,92.3%,-5.89% (inactive),5.09% (inactive)
Cc1cc(C)cc(-n2nnc(C(=O)NCc3ccc4c(c3)OCO4)c2N)c1,106% (inactive),88.5% (inactive),97.7% (inactive),-6.51% (inactive),104%,97.7%,-5.19% (inactive),0% (inactive)
COc1cc(NS(=O)(=O)c2ccc(N)cc2)nc(OC)n1,109% (inactive),80.7% (inactive),100% (inactive),11.7% (inactive),88.4%,100%,1.43% (inactive),3.83% (inactive)
CCC(=O)c1ccc(O)cc1,96% (inactive),97% (inactive),97.1% (inactive),-3.6% (inactive),101%,97.1%,-0.13% (inactive),3.33% (inactive)
Cc1nnc(SCc2nnc(-c3ccccc3Br)o2)n1-c1ccccc1,86% (inactive),87.5% (inactive),90.2% (inactive),-3.37% (inactive),93.6%,90.2%,0.41% (inactive),0% (inactive)
CC1CCCC(C)N1C(=O)CSc1nnc(-c2cccs2)o1 (stereo not drawn),92% (inactive),106% (inactive),95.1% (inactive),-1.69% (inactive),96.8%,95.1%,0.54% (inactive),-3.09% (inactive)
O=S1(=O)CCC(N=Cc2cc(Br)ccc2O)C1 (stereo not drawn),94% (inactive),68.9% (inactive),78.1% (inactive),-14.3% (inactive),92.4%,78.1%,-5.62% (inactive),2.26% (inactive)
c1ccc(-c2oc3ncnc(NCCN4CCOCC4)c3c2-c2ccccc2)cc1,90% (inactive),58.8% (inactive),73.3% (inactive),40.4% (inactive),32.9%,73.3%,-0.52% (inactive),-4.1% (inactive)
CC(=N\O)/C(CN(C)C)=N/O,97% (inactive),88.7% (inactive),91.5% (inactive),-6.4% (inactive),97.9%,91.5%,-1.78% (inactive),25.6% (inactive)
COC(=O)c1ccccc1NC(=O)CN1CCC(n2nnc3cc(F)ccc32)CC1,64% (inactive),94.9% (inactive),100% (inactive),10.3% (inactive),89.7%,100%,-6.16% (inactive),-1.27% (inactive)
CN(C)C(=O)Oc1cccc([N+](C)(C)C)c1,62% (inactive) and 92% (inactive),97.5% (inactive) and 92% (inactive),94.7% (inactive) and 120% (inactive),-1.94% (inactive) and 17.4% (inactive),96.6% and 103%,94.7% and 120%,-5.06% (inactive) and -2.21% (inactive),-4% (inactive) and -5.83% (inactive)
O=S(=O)(Nn1cnnc1)c1ccccc1Cl,84% (inactive),109% (inactive),89.3% (inactive),-3.4% (inactive),92.7%,89.3%,4% (inactive),7.09% (inactive)
CN(C(=O)C1CCOC1)c1nnc(-c2cccnc2)s1 (stereo not drawn),92% (inactive),101% (inactive),88.5% (inactive),4.19% (inactive),84.3%,88.5%,-1.23% (inactive),19.4% (inactive)
Cc1ccc(Cn2c(SCC(N)=O)nc3c2c(=O)n(C)c(=O)n3C)cc1,106% (inactive),86.9% (inactive),86.4% (inactive),3.46% (inactive),82.9%,86.4%,-2.4% (inactive),-6.55% (inactive)
COC(=O)C1=C(C)NC(C)=C(C(=O)OC)C1C(=O)OC1CCCCC1=O (stereo not drawn),89% (inactive),105% (inactive),97.3% (inactive),3.25% (inactive),94%,97.3%,-4.46% (inactive),-0.49% (inactive)
Cc1[nH]nc(-c2ccc(O)c(C)c2O)c1-c1cnn(-c2ccccc2)c1,93% (inactive),85.4% (inactive),94.2% (inactive),12% (inactive),82.1%,94.2%,-4.52% (inactive),-3.27% (inactive)
